The target of one experiment is Focal adhesion kinase 1 (Homo sapiens, UniProt Q05397). Briefly: Inhibition of human recombinant FAK.
In the next experiment the target is Aurora kinase B (Homo sapiens, UniProt Q96GD4). Briefly: Inhibition of human recombinant Aurora B. In short, it runs like this: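 Aurora-A or Aurora-B, human cDNA expressed in Sf9 cells as tagged recombinant protein, phosphorylating Tetra(LRRWSLG). Reactions used 60 mM HEPES pH 7.5, Mg2+/Mn2+ (3 mM each), 1.2 mM DTT, vanadate and 1 µM [γ-33P]ATP, ran 80 min at 30 °C and were stopped with 2% H3PO4.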

The target of experiment [1] is Proto-oncogene tyrosine-protein kinase Src (Homo sapiens, UniProt P12931). Briefly: Inhibition of human recombinant SRC. In short, it runs like this: (§1)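 Human kinases expressed in Sf9 cells via baculovirus as GST or His fusions and affinity purified. 33PanQinase assay in 60 mM HEPES-NaOH pH 7.5, 3 mM MgCl2, 3 mM MnCl2, 3 µM orthovanadate, 1.2 mM DTT, 1 µM [γ-33P]ATP, 1% DMSO; 30 °C, 80 min. Substrates: poly(Glu,Tyr) 4:1 for ERBB2, IGF1-R and SRC; poly(Ala,Glu,Lys,Tyr) 6:2:5:1 for FLT3. IC50 from 10 concentrations by scintillation counting.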

A further experiment has as its target Angiopoietin-1 receptor (Homo sapiens, UniProt Q02763). Briefly: Inhibition of human recombinant TIE2. The procedure, abridged:
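Recombinant human tyrosine kinases (EPHB4, TIE2, VEGF-R2, VEGF-R3), expressed in Sf9 insect cells as GST- or His-fusions, with poly(Glu,Tyr) 4:1 as substrate. Conditions: 1 µM [γ-33P]ATP, pH 7.5 HEPES buffer with Mg/Mn, DTT and vanadate, 30 °C for 80 min, 1% DMSO. Ten concentrations were tested and IC50 came from scintillation counting of incorporated 33P.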

In experiment [2] the target is T1, Receptor-type tyrosine-protein kinase FLT3 (Homo sapiens, UniProt P36888).
T1 sequence (P36888 whole entry): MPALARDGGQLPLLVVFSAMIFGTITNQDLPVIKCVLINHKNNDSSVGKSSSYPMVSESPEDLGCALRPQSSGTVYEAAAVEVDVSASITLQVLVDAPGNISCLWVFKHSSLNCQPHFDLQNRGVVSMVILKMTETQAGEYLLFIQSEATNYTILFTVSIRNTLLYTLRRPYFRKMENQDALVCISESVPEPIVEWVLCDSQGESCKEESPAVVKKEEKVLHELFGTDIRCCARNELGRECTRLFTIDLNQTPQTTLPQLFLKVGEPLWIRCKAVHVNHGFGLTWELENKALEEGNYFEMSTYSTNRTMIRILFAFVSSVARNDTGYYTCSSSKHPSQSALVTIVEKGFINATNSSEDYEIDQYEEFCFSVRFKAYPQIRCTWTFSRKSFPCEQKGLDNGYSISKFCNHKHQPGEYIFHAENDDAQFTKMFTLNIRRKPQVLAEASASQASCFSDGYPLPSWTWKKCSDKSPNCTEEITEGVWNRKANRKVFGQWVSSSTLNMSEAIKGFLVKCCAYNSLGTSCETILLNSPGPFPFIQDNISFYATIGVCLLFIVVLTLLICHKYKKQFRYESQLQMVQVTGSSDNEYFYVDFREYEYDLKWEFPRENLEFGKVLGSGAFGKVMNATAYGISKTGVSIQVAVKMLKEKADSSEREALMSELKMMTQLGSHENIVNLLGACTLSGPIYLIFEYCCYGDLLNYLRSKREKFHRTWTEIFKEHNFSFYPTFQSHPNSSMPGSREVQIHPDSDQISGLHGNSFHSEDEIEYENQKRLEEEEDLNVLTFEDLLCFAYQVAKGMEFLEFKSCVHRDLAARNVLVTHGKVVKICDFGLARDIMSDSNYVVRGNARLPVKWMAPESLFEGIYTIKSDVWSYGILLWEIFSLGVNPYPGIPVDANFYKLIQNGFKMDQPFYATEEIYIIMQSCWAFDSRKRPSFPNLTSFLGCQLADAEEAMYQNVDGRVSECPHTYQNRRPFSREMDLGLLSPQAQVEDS
Briefly: Inhibition of human recombinant FLT3. The procedure, abridged: as §1

Another experiment is filed under the species Homo sapiens. Briefly: Antiangiogenic activity in VEGF-induced HLMEC assessed as sprouts per bead at 1.3 uM after 24 hrs by sprouting assay. It is filed as functional. The procedure, abridged: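 HLMEC seeded on cytodex-3 microcarrier beads and embedded in 3D fibrinogen gel with 20 ng/mL VEGF plus compound at a final 1.3 or 2.6 µM (from 1 mM DMSO stock). Gel polymerised with 0.65 U/mL thrombin and overlaid with MCDB131, 5% FCS, 5% human serum and 200 U/mL Trasylol. Negative control: gel without growth factors. After 24 h, fixed in 1% PFA; sprouts per 50 beads counted microscopically. Triplicates per condition, n = 9 experiments.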

Experiment [3] addresses T2, NUAK family SNF1-like kinase 1 (Homo sapiens, UniProt O60285).
T2 sequence (O60285 whole entry): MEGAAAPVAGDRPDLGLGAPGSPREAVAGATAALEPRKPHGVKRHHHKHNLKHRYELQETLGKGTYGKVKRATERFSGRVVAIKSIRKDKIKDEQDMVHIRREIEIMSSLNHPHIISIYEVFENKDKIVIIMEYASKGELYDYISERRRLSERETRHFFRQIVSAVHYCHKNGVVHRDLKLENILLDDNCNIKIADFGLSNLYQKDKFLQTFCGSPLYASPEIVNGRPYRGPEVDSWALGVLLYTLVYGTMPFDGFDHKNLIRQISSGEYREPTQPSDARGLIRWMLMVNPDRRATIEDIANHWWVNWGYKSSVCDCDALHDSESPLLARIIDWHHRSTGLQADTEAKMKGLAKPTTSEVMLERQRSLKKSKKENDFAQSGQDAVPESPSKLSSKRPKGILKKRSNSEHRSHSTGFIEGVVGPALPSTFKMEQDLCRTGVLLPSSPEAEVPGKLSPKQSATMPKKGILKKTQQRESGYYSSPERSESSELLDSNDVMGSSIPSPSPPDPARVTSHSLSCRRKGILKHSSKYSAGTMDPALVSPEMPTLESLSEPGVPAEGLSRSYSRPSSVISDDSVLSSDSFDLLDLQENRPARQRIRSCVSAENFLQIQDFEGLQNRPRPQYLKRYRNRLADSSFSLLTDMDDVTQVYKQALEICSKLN
Briefly: Inhibition of human recombinant ARK5. In short, it runs like this:
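Human ARK5 made in Sf9 cells by baculovirus (GST- or His-tagged, affinity-purified) and read by autophosphorylation in a 33PanQinase radiometric assay. Buffer: 60 mM HEPES-NaOH pH 7.5, 3 mM MgCl2, 3 mM MnCl2, 3 µM orthovanadate, 1.2 mM DTT, PEG20000 and 1 µM [γ-33P]ATP.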

Experiment [4] addresses Cyclin-dependent kinase 4/cyclin D1 (Homo sapiens, UniProt P11802). Briefly: Inhibition of human recombinant CDK4/cyclin D1. It counts as protein-complex assay. In short, it runs like this: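 CDK4/CycD1 (human, baculovirus/Sf9, affinity-purified) with Rb-CTF as substrate. The radiometric FlashPlate assay held 1 µM [γ-33P]ATP in HEPES-NaOH pH 7.5 with 3 mM MgCl2 and 3 mM MnCl2.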

A further experiment concerns the target Insulin receptor (Homo sapiens, UniProt P06213). Nature of the experiment: Inhibition of human recombinant INS-R.

Chain of Focal adhesion kinase 1 (Q05397 whole entry): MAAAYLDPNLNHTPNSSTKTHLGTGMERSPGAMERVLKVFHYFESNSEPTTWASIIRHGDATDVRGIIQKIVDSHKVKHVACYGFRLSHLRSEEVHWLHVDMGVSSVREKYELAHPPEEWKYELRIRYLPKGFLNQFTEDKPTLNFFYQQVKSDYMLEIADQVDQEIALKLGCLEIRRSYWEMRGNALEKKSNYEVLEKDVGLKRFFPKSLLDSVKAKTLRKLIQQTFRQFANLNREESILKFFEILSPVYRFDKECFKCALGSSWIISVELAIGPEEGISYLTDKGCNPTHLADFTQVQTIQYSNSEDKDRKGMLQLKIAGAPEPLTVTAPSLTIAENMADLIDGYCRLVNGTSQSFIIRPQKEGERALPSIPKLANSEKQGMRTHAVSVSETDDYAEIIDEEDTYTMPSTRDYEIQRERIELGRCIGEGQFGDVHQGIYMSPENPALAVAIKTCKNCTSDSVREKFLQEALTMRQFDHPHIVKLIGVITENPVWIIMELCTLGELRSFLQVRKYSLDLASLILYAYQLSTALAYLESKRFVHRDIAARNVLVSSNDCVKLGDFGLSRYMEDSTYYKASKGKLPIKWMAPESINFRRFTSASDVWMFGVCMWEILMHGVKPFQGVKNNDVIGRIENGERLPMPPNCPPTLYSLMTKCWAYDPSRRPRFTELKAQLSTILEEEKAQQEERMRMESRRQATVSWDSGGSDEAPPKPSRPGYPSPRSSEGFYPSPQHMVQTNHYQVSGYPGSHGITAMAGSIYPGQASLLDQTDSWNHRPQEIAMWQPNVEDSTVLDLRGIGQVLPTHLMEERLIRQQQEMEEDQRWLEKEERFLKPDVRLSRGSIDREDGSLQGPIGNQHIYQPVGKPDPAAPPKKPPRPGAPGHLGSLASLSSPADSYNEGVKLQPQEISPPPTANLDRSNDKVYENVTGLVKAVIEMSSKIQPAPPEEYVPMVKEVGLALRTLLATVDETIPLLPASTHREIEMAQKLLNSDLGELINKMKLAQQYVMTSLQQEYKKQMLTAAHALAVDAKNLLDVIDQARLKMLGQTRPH
Chain of Aurora kinase B (Q96GD4 whole entry): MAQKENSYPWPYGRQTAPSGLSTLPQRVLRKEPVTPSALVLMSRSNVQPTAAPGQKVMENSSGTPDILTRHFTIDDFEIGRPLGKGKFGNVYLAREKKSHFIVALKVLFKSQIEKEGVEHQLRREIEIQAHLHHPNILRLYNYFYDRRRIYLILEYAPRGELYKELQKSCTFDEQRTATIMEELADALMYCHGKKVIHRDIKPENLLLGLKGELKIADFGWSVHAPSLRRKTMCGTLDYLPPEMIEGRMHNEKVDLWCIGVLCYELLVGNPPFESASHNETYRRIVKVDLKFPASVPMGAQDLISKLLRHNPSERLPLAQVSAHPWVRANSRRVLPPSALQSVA
Chain of Angiopoietin-1 receptor (Q02763 whole entry, the tested form may be a part): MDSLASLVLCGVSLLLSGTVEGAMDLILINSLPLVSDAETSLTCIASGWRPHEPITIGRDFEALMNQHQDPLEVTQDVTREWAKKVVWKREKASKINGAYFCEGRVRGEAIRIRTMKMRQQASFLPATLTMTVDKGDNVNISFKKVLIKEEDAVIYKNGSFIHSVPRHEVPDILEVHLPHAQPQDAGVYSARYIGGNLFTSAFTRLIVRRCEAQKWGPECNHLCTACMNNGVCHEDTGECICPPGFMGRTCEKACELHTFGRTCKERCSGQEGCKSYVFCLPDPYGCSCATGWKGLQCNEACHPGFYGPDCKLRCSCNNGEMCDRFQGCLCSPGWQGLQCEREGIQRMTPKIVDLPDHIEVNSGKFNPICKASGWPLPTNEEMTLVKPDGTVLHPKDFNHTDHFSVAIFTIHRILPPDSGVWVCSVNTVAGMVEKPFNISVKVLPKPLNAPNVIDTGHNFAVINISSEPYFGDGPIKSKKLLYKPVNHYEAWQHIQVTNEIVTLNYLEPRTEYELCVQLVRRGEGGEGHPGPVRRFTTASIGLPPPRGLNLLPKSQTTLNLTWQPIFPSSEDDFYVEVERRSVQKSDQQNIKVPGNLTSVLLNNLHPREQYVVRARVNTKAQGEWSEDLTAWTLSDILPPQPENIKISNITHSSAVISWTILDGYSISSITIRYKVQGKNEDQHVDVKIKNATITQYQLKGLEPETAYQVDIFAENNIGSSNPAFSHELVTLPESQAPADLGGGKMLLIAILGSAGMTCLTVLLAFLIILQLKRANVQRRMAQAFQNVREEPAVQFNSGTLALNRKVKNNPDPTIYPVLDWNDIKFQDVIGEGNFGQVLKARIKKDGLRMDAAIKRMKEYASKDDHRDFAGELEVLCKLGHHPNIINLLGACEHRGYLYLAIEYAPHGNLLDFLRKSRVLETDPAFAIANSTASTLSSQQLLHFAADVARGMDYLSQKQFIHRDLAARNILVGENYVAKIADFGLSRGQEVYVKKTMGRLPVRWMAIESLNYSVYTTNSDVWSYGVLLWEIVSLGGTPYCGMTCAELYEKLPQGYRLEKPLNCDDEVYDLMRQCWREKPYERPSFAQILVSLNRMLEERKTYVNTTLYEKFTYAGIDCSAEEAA
Chain of Proto-oncogene tyrosine-protein kinase Src (P12931 2-536 limits assumed): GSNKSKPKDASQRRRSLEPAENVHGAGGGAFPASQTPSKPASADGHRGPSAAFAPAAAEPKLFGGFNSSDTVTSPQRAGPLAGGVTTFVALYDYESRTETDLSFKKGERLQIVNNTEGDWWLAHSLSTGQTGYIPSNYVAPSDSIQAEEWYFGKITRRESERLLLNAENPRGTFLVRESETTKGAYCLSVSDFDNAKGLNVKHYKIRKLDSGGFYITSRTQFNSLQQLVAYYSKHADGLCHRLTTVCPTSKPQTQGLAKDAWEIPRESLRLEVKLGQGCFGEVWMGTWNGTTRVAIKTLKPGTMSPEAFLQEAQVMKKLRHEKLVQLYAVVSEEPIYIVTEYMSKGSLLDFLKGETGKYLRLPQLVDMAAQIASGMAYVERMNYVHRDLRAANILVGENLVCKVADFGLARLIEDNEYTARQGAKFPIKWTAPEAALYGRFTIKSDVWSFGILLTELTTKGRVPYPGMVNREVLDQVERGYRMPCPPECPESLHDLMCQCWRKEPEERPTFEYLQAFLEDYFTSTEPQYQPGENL
Chain of Cyclin-dependent kinase 4/cyclin D1 (P11802 whole entry): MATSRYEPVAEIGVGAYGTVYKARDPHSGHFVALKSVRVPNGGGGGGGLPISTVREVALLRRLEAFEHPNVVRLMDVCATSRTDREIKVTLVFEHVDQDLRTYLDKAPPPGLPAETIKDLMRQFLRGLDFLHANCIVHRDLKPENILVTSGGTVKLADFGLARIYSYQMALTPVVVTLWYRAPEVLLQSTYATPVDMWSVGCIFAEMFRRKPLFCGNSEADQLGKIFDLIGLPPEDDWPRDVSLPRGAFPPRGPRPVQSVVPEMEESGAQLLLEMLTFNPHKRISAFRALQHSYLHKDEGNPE
Chain of Cyclin-dependent kinase 4/cyclin D1 (P24385 whole entry, further chain): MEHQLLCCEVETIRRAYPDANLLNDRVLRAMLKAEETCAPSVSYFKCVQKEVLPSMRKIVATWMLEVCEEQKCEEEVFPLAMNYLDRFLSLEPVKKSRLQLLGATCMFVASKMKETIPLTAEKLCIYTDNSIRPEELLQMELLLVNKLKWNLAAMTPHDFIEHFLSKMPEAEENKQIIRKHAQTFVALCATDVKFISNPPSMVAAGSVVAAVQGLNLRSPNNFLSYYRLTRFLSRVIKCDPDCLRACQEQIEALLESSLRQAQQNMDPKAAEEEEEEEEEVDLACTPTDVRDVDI
Chain of Insulin receptor (P06213 28-758 limits assumed): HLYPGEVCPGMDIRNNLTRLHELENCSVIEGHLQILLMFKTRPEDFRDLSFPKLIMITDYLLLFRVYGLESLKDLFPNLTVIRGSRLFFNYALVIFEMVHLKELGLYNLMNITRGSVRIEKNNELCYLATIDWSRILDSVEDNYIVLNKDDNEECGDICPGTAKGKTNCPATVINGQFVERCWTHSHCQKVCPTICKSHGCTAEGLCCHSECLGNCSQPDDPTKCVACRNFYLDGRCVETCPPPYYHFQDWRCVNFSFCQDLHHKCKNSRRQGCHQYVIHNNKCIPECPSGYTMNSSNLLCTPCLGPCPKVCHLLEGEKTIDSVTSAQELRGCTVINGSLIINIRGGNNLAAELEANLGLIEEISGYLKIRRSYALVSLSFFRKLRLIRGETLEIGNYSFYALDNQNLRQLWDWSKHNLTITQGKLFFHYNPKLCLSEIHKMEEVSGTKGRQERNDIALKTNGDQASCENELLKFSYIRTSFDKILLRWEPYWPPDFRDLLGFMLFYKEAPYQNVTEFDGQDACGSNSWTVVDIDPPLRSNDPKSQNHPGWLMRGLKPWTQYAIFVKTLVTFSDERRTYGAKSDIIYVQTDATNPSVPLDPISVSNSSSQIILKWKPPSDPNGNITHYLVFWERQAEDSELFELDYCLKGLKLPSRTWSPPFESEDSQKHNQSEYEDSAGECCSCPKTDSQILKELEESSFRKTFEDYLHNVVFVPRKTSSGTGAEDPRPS
Chain of Insulin receptor (P06213 763-1382 limits assumed): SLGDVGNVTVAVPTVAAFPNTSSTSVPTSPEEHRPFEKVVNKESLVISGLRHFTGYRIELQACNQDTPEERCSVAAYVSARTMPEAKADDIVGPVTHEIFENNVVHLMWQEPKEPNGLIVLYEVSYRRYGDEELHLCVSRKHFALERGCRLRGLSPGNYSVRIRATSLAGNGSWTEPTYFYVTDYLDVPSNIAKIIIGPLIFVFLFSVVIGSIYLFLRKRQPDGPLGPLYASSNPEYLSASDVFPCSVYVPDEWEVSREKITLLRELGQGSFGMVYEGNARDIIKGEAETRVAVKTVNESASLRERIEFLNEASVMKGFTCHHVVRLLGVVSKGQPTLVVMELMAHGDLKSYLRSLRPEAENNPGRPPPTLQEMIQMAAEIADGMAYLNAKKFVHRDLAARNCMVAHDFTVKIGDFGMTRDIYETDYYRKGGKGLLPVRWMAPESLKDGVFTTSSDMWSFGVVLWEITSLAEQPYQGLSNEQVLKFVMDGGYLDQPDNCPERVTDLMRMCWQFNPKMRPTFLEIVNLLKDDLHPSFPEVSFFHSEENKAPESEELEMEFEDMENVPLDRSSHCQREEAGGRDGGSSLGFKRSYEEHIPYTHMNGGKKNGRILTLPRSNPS

In the case of `COc1cc(C2=C(c3c[nH]c4ccccc34)CNC2=O)cc(OC)c1OC`, the IC50 on Focal adhesion kinase 1 is 9.5 µM; at Aurora kinase B it was 46 µM; in experiment [1], 14 µM; at Angiopoietin-1 receptor, 5.2 µM; in [2], 6.1 µM. In addition, the inhibition in the experiment listed under Homo sapiens was 88%.
In the case of `COc1cc(C2=C(c3cn(CC(O)CO)c4ccccc34)CNC2=O)cc(OC)c1OC` (stereo not drawn), the concentration for half-maximal inhibition (IC50) at Angiopoietin-1 receptor amounted to 25 µM; in [3], 34 µM; in [2], 3 µM.
As to `COc1cc(C2=C(c3c[nH]c4ccccc34)C(=O)NC2)cc(OC)c1OC`, the concentration for half-maximal inhibition (IC50) in experiment [4] came out at 30 µM; at Aurora kinase B, 2.1 µM; in experiment [1], 41 µM; on Angiopoietin-1 receptor, 34 µM; in [3], 1.8 µM; in experiment [2], 2.2 µM. Also, the inhibition in the experiment listed under Homo sapiens came to 34%.
`COc1cc(C2=C(c3cn(C)c4ccccc34)C(=O)NC2)cc(OC)c1OC`: the IC50 came to 47 µM at Insulin receptor; 40 µM in [4]; 50 µM on Focal adhesion kinase 1; 9.8 µM on Aurora kinase B; 4.9 µM in [3]; 5 µM in [2].
Regarding `COc1cc(C2=C(c3cn(COC(C)(C)C)c4ccccc34)CNC2=O)cc(OC)c1OC`, the IC50 on Insulin receptor worked out at 27 µM; in [4], 27 µM; on Focal adhesion kinase 1, 28 µM; on Aurora kinase B, 43 µM; in experiment [1] it was 4.4 µM; at Angiopoietin-1 receptor, 11 µM. For the same compound, in [2], the IC50 was 20 µM.
Take `COc1ccc(C2=C(c3c[nH]c4ccccc34)C(=O)NC2)cc1`: the IC50 in experiment [4] was 35 µM; at Aurora kinase B it was 4.9 µM; in experiment [3], 2 µM; in experiment [2] it was 9.9 µM.

A word on the IC50: it is the point on the concentration scale where inhibition reaches its midpoint. As a reminder, the inhibition is the drop in the measured response relative to a control, in per cent.
